Experimental data collected from several papers.
Lines come from different studies, so protocols differ.
Cell line: MOLM-13
Effect on: cell growth or viability

`Nc1nc(Nc2ccc3c(c2)CC[C@@H](N2CCCC2)CC3)nn1-c1cc2c(nn1)-c1ccccc1CCC2` has an IC50 of 167 nM (trypan blue; 72 h).
`N[C@@H](CC(=O)N1CCN(C(c2ccc(F)cc2)c2ccc(F)cc2)CC1)C(=O)N1Cc2ccccc2C1` gave an IC50 of 2030 nM (ATP luminescence; 48 h).
`N[C@H]1CC[C@H](N[C@@H]2C[C@H]2c2ccccc2)CC1` gave an EC50 of 0.21 nM (resazurin; 96 h).
`COc1cc(Nc2nccc(-c3cnn4nc(OC)ccc34)n2)cc(C(F)(F)F)c1` gave an IC50 of 150 nM (ATP luminescence).
With `NNCCc1ccccc1` the EC50 was over 2000 nM (resazurin; 96 h).
The IC50 of `CCCON(Cc1ccc(C(=O)NO)cc1)C(=O)Nc1ccccc1` is reported as 239 nM (ATP luminescence; 72 h).
`COc1cc(-c2ncn(/C=C\C(=O)OC(C)C)n2)cc(C(F)(F)F)c1` has an IC50 of 15 nM (72 h).
`COc1cc(F)ccc1-c1cc(Nc2cc(CS(C)(=N)=O)ccn2)ncc1F` (stereo not drawn) gave a GI50 of 93.8 nM (24 h).
For `C#CCN(C)Cc1ccccc1`, the EC50 was over 2000 nM (resazurin; 96 h).
`Cc1cc2c(cc1N1C(=O)c3cccc4c(CCCO)ccc(c34)C1=O)n(C)c(=O)n2C` (racemic) has a GI50 of 1060 nM (resazurin).
`O=C(O)c1ccc(CN2CCC(CN[C@@H]3C[C@H]3c3ccccc3)CC2)cc1` has an EC50 of 40.2 nM (resazurin; 96 h).
`CC(C)C[C@H](NC(=O)[C@H](Cc1ccccc1)NC(=O)c1cnccn1)B(O)O` gave an IC50 of 4.5 nM (ATP luminescence).
With `COc1cc2nccc(Oc3ccc(NC(=O)C4(C(=O)Nc5ccc(F)cc5)CC4)cc3)c2cc1OC` the IC50 was 10 nM (trypan blue; 72 h).
`CC[C@@H](C)[C@H](N)C(=O)N1Cc2ccccc2C1` has an IC50 of 1860 nM (ATP luminescence; 48 h).
`CCCCN(Cc1ccc(C(=O)NO)cc1)C(=O)Nc1ccccc1` has an IC50 of 220 nM (ATP luminescence; 72 h).
